From ChEMBL document CHEMBL1122969, “Spiro[4.5] and spiro[4.6] carboxylic acids: cyclic analogues of valproic acid. Synthesis and anticonvulsant evaluation” (J Med Chem, 1985)

Experiments:
Mus musculus [1] = assay: Anticonvulsant activity against Maximal electroshock seizure at dose 300 mg/kg at 0.5 hr; assay type: functional
In short: (§1)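 Phase I mouse screen. Compound was suspended in 30% polyethylene glycol 400 and given by intraperitoneal injection at 30, 100, 300 or 600 mg/kg. Testing was at 30 min and 4 h (maximal electroshock or subcutaneous pentylenetetrazol), with rotorod toxicity scored alongside. Scored as animals protected/tested; toxicity was flagged at the 0.5 h or 4 h check.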

Mus musculus [2] = assay: Anticonvulsant activity against Maximal electroshock seizure at dose 300 mg/kg at 4 hr; assay type: functional; in short: as §1
Mus musculus [3] = assay: Anticonvulsant activity against Maximal electroshock seizure at dose 600 mg/kg at 4 hr; assay type: functional; in short: as §1
Mus musculus [4] = assay: Anticonvulsant activity against Subcutaneous pentylenetetrazole test at dose 300 mg/kg at 0.5 hr; assay type: functional; in short: as §1
Mus musculus [5] = assay: Anticonvulsant activity against Subcutaneous pentylenetetrazole test at dose 300 mg/kg at 4 hr; assay type: functional; in short: as §1
Mus musculus [6] = assay: Anticonvulsant activity against Subcutaneous pentylenetetrazole test at dose 600 mg/kg at 0.5 hr; assay type: functional; in short: as §1
Mus musculus [7] = assay: Anticonvulsant activity against Subcutaneous pentylenetetrazole test at dose 600 mg/kg at 4 hr; assay type: functional; in short: as §1
Mus musculus [8] = assay: Anticonvulsant activity against neurologic toxicity test at dose 300 mg/kg at 0.5 hr; assay type: organism-based; parameters: dose 300 mg/kg; settings: in vivo
In short: (§2)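 Mice got the compound as a suspension in 30% polyethylene glycol 400 by ip injection (30, 100, 300, 600 mg/kg) 30 min or 4 h before the rotorod neurological toxicity test. The value is the number of animals showing toxicity over the number tested.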

Mus musculus [9] = assay: Anticonvulsant activity against neurologic toxicity test at dose 300 mg/kg at 4 hr; assay type: organism-based; parameters: dose 300 mg/kg; settings: in vivo; in short: as §2
Mus musculus [10] = assay: Anticonvulsant activity against neurologic toxicity test at dose 600 mg/kg at 0.5 hr; assay type: organism-based; parameters: dose 600 mg/kg; settings: in vivo; in short: as §2
Mus musculus [11] = assay: Anticonvulsant activity against neurologic toxicity test at dose 600 mg/kg at 4 hr; assay type: organism-based; parameters: dose 600 mg/kg; settings: in vivo; in short: as §2
Mus musculus [12] = assay: Anticonvulsant activity against Maximal electroshock seizure at dose 600 mg/kg at 0.5 hr; assay type: functional; in short: as §1
Mus musculus [13] = assay: Phase II qualification against administered subcutaneously was reported.; assay type: functional; settings: sc
In short: (§3)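 Mice were used. scMet ED50 and rotorod TD50 came from groups of 6–12 mice dosed over a range until at least three points fell within 10–90% protection or minimal neurotoxicity. Both were read at the time of peak effect, 0.5 h. ED50, TD50 and 95% confidence intervals were obtained from a plot by the Litchfield–Wilcoxon method. PI = TD50/ED50.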

Mus musculus [14] = assay: Phase V qualification against antipicrotoxin activity administered subcutaneously at 3.2 mg/kg; assay type: functional; settings: sc, route subcutaneous
Mus musculus [15] = assay: Anticonvulsant activity against Maximal electroshock seizure at dose 300 mg/kg at 0.5 hr; toxic; assay type: ADME, organism-based; parameters: dose 300 mg/kg; settings: in vivo; in short: as §1
Mus musculus [16] = assay: Anticonvulsant activity against Bicucullin (3.75 mg/kg) induced clonic seizure at dose 150 mg/kg subcutaneously at pretreatment time of 15 min.; assay type: functional; settings: route subcutaneous
In short: (§4)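 CF1 mice (Sprague–Dawley) were given the compound sc in 30% polyethylene glycol 400, with vehicle-injected controls. After the stated pretreatment interval, at the time of peak effect, bicuculline 3.75 mg/kg was injected sc; this dose gives clonic and tonic seizures and death in all controls. Clonic seizure = at least one 5-s clonic spasm episode. Tonic seizure = hindlimb flexion then extension. Scored as mice protected/tested plus mean ± SD onset, minutes.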

Mus musculus [17] = assay: Anticonvulsant activity against Bicucullin (3.75 mg/kg) induced clonic seizure at dose 150 mg/kg subcutaneously at pretreatment time of 30 min.; assay type: functional; settings: route subcutaneous; in short: as §4
Mus musculus [18] = assay: Anticonvulsant activity against Bicucullin (3.75 mg/kg) induced death at dose 150 mg/kg subcutaneously at pretreatment time of 15 min.; assay type: ADME, organism-based; parameters: dose 150 mg/kg, route subcutaneous; settings: in vivo, sc
Mus musculus [19] = assay: Anticonvulsant activity against Bicucullin (3.75 mg/kg) induced death at dose 150 mg/kg subcutaneously at pretreatment time of 30 min.; assay type: ADME, organism-based; parameters: dose 150 mg/kg, route subcutaneous; settings: in vivo, sc
Mus musculus [20] = assay: Anticonvulsant activity against Bicucullin (3.75 mg/kg) induced tonic seizure at dose 150 mg/kg subcutaneously at pretreatment time of 15 min.; assay type: functional; settings: route subcutaneous; in short: as §4
[21] = Phase II qualification against neurotoxicity administered subcutaneously was reported.; assay type: toxicity, organism-based; settings: mouse, in vivo, sc; in short: as §3
[22] = Phase V qualification against neurotoxicity administered subcutaneously at a dose (3.2 mg/kg) was reported.; assay type: toxicity, organism-based; settings: mouse, in vivo, sc
Mus musculus [23] = assay: Anticonvulsant activity against picrotoxin (4.0 mg/kg) induced clonic seizures at 180 mg/kg subcutaneous dose 15 min pretreatment; assay type: functional
[24] = Protective index is the ratio of TD50 to that of ED50; assay type: ADME; settings: read-out: Protective index; in short: as §3
Mus musculus [25] = assay: Anticonvulsant activity against Bicucullin (3.75 mg/kg) induced tonic seizure at dose 150 mg/kg subcutaneously at pretreatment time of 30 min.; assay type: functional; settings: route subcutaneous; in short: as §4
Mus musculus [26] = assay: Anticonvulsant activity against Bicucullin (3.75 mg/kg) induced clonic seizure at dose 200 mg/kg subcutaneously at pretreatment time of 30 min.; assay type: functional; settings: route subcutaneous; in short: as §4
Mus musculus [27] = assay: Anticonvulsant activity against Bicucullin (3.75 mg/kg) induced death at dose 200 mg/kg subcutaneously at pretreatment time of 30 min.; assay type: ADME, organism-based; parameters: dose 200 mg/kg, route subcutaneous; settings: in vivo, sc
Mus musculus [28] = assay: Anticonvulsant activity against Bicucullin (3.75 mg/kg) induced tonic seizure at dose 200 mg/kg subcutaneously at pretreatment time of 15 min.; assay type: functional; settings: route subcutaneous, in the assay text read “pretreatment time of 30 min” for “pretreatment time of 15 min”; in short: as §4

| Compound | No. protected/tested (Mus musculus [2]) | No. protected/tested (Mus musculus [3]) | No. protected/tested (Mus musculus [4]) | No. protected/tested (Mus musculus [5]) | No. protected/tested (Mus musculus [6]) | No. protected/tested (Mus musculus [7]) | No. toxicity/tested (Mus musculus [8]) | No. toxicity/tested (Mus musculus [9]) | No. toxicity/tested (Mus musculus [10]) | No. toxicity/tested (Mus musculus [11]) | No. protected/tested (Mus musculus [12]) | No. protected/tested (Mus musculus [15]) | further results |
| --- | --- | --- | --- | --- | --- | --- | --- | --- | --- | --- | --- | --- | --- |
| O=C(O)C1(C(=O)O)CCC2(CCCCC2)C1 | 0 | 0 | 0 | 0 | 1 | 0 | 0 | 0 | 0 | 2 | 0 |  | No. protected/tested (Mus musculus [1]): 0 |
| O=C(O)C1CCC2(CCCCCC2)C1 (stereo unspecified) | 0 | 0 | 1 | 0 | 1 | 1 | 1 | 0 | 4 | 1 | 0 | 1 | ED50 (Mus musculus [13]): 83 mg/kg; ED50 (Mus musculus [14]): 167 mg/kg; Average onset (Mus musculus [16]): 7 min; Average onset (Mus musculus [17]): 8 min; Average onset (Mus musculus [18]): 10 min; Average onset (Mus musculus [19]): 14 min; Average onset (Mus musculus [20]): 10 min; TD50 [21]: 193 mg/kg; TD50 [22]: 193 mg/kg; Average onset (Mus musculus [23]): 21 min; selectivity ratio [24]: 2.3; Average onset (Mus musculus [25]): 13 min |
| O=C(O)C1CCC2(CCCCC2)C1 (stereo unspecified) | 0 | 0 | 1 | 0 | 1 | 0 | 3 | 0 | 4 | 0 | 0 | 1 | Average onset (Mus musculus [26]): 8 min; Average onset (Mus musculus [27]): 12 min; Average onset (Mus musculus [28]): 11 min |
